Reference: ChEMBL document CHEMBL4145652, “Chemoenzymatic Synthesis and Pharmacological Characterization of Functionalized Aspartate Analogues As Novel Excitatory Amino Acid Transporter Inhibitors” (J Med Chem, 2018)
The source made the active and inactive calls. No cut-off for these calls is given here.

How the values were obtained:
Format in all cases: cell-based
[1] = biological target: T1, Excitatory amino acid transporter 1 (Homo sapiens, UniProt P43003); test: Inhibition of human EAAT1 expressed in HEK293 cells assessed as reduction in [3H]-D-Asp uptake incubated for 4 mins by scintillation counting method
Method in brief: (§1)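 HEK293 cells stably expressing human EAAT1, EAAT2 or EAAT3 were plated 16–24 h before the assay. Cells were washed and incubated with 100 nM [3H]-D-Asp plus graded compound concentrations in HBSS/20 mM HEPES/CaCl2/MgCl2, pH 7.4, for 4 min at 37 °C. Uptake was in the linear range at this time. Cells were washed ice-cold and counted by scintillation. IC50 came from a Hill-equation fit. Three or four independent assays in duplicate.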

[2] = biological target: T2, Excitatory amino acid transporter 2 (Homo sapiens, UniProt P43004); test: Inhibition of human EAAT2 expressed in HEK293 cells assessed as reduction in [3H]-D-Asp uptake incubated for 4 mins by scintillation counting method; details: read-out: IC50
Method in brief: as §1, with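 “time. Nonspecific uptake was defined with 3 mM L-Glu.” for “time.”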

[3] = biological target: T3, Excitatory amino acid transporter 3 (Homo sapiens, UniProt P43005); test: Inhibition of human EAAT3 expressed in HEK293 cells assessed as reduction in [3H]-D-Asp uptake incubated for 4 mins by scintillation counting method; method in brief: as §1
T3 sequence (P43005 whole entry): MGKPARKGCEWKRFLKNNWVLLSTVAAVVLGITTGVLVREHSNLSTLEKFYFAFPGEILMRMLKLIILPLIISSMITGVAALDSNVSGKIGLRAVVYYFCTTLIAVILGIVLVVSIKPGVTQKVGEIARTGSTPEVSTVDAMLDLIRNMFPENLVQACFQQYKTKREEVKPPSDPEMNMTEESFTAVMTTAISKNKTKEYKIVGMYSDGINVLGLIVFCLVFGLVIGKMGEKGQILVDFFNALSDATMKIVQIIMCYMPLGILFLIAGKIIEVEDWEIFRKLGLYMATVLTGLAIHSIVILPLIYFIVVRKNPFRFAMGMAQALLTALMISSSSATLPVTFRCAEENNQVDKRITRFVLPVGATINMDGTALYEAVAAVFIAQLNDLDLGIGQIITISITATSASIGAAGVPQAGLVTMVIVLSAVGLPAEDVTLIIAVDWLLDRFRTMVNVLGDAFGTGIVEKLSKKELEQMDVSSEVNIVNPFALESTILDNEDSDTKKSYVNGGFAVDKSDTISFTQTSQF

[4] = biological target: T4, Excitatory amino acid transporter 4 (Rattus norvegicus, UniProt O35921); test: Inhibition of rat EAAT4 expressed in tsA201 cells assessed as reduction in [3H]-D-Asp uptake incubated for 4 mins by scintillation counting method; details: read-out: IC50
T4 sequence (O35921 whole entry): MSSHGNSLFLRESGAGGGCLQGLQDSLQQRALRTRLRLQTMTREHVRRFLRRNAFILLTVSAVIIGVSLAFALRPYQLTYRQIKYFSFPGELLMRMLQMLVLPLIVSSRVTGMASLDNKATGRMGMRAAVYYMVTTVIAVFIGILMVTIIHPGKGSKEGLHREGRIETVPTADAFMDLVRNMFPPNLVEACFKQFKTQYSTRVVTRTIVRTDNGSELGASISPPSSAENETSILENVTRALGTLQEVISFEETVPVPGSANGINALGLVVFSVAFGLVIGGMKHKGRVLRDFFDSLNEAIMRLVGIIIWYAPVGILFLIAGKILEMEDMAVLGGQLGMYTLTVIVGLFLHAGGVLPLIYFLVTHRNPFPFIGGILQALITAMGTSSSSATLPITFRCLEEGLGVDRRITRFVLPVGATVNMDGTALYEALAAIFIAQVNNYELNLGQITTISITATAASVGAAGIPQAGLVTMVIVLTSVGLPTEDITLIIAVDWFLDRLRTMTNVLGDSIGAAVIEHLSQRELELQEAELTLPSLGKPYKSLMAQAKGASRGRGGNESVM
Method in brief: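 Rat EAAT4 stably expressed in tsA201 cells, induced with 1 μg/mL tetracycline during overnight plating. [3H]-D-Asp (100 nM) uptake with graded compound concentrations ran for 4 min at 37 °C in HEPES-buffered HBSS, pH 7.4. Uptake was linear at this time. Nonspecific uptake was defined by 3 mM L-Glu. Read-out by scintillation counting. IC50 came from a Hill-equation fit. Three or four independent assays in duplicate.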

[5] = biological target: T1, Excitatory amino acid transporter 1; test: Potency index, ratio of IC50 for DL-TBOA to IC50 for test compound for inhibition of human EAAT1 expressed in HEK293 cells assessed as reduction in [3H]-D-Asp uptake incubated for 4 mins by scintillation counting method
Method in brief: (§2)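 Stable HEK293 lines expressing human transporter, plated on poly-D-lysine 16–24 h before assay. Washed cells were given HBSS/20 mM HEPES/1 mM CaCl2/1 mM MgCl2, pH 7.4, with 100 nM [3H]-D-Asp plus graded inhibitor for 4 min at 37 °C. Nonspecific uptake was taken with 3 mM L-Glu. IC50 came from a Hill fit; index = DL-TBOA IC50 ÷ test IC50. Three or four independent runs in duplicate.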

[6] = biological target: T2, Excitatory amino acid transporter 2; test: Potency index, ratio of IC50 for DL-TBOA to IC50 for test compound for inhibition of human EAAT2 expressed in HEK293 cells assessed as reduction in [3H]-D-Asp uptake incubated for 4 mins by scintillation counting method; method in brief: as §2
[7] = biological target: T5, Excitatory amino acid transporter 3 (Homo sapiens) (UniProt P43005); test: Potency index, ratio of IC50 for DL-TBOA to IC50 for test compound for inhibition of human EAAT3 expressed in HEK293 cells assessed as reduction in [3H]-D-Asp uptake incubated for 4 mins by scintillation counting method; method in brief: as §2
T5 sequence (whole entry): T3 sequence (P43005 whole entry)

[8] = biological target: T6, Excitatory amino acid transporter 4 (Rattus norvegicus) (UniProt O35921); test: Potency index, ratio of IC50 for DL-TBOA to IC50 for test compound for inhibition of rat EAAT4 expressed in tsA201 cells assessed as reduction in [3H]-D-Asp uptake incubated for 4 mins by scintillation counting method
T6 sequence (whole entry): T4 sequence (O35921 whole entry)
Method in brief: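 Stable rat EAAT4 tsA201 line induced with 1 µg/mL tetracycline on plating, 16–24 h before assay. Uptake used 100 nM [3H]-D-Asp with graded inhibitor in HEPES-buffered HBSS, pH 7.4, for 4 min at 37 °C. 3 mM L-Glu defined nonspecific uptake. Scintillation counts were Hill-fitted for IC50; index = DL-TBOA IC50 ÷ test IC50. Three or four independent runs in duplicate.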

[9] = biological target: T1, Excitatory amino acid transporter 1; test: Potency index, ratio of IC50 for NBI59159 to IC50 for test compound for inhibition of human EAAT1 expressed in HEK293 cells assessed as reduction in [3H]-D-Asp uptake incubated for 4 mins by scintillation counting method
[10] = biological target: T2, Excitatory amino acid transporter 2; test: Potency index, ratio of IC50 for NBI59159 to IC50 for test compound for inhibition of human EAAT2 expressed in HEK293 cells assessed as reduction in [3H]-D-Asp uptake incubated for 4 mins by scintillation counting method
[11] = biological target: T5, Excitatory amino acid transporter 3 (Homo sapiens); test: Potency index, ratio of IC50 for NBI59159 to IC50 for test compound for inhibition of human EAAT3 expressed in HEK293 cells assessed as reduction in [3H]-D-Asp uptake incubated for 4 mins by scintillation counting method
[12] = biological target: T1, Excitatory amino acid transporter 1; test: Potency index, ratio of IC50 for WAY-213613 to IC50 for test compound for inhibition of human EAAT1 expressed in HEK293 cells assessed as reduction in [3H]-D-Asp uptake incubated for 4 mins by scintillation counting method
[13] = biological target: T2, Excitatory amino acid transporter 2; test: Potency index, ratio of IC50 for WAY-213613 to IC50 for test compound for inhibition of human EAAT2 expressed in HEK293 cells assessed as reduction in [3H]-D-Asp uptake incubated for 4 mins by scintillation counting method
[14] = biological target: T5, Excitatory amino acid transporter 3 (Homo sapiens); test: Potency index, ratio of IC50 for WAY-213613 to IC50 for test compound for inhibition of human EAAT3 expressed in HEK293 cells assessed as reduction in [3H]-D-Asp uptake incubated for 4 mins by scintillation counting method
[15] = biological target: T6, Excitatory amino acid transporter 4 (Rattus norvegicus); test: Potency index, ratio of IC50 for WAY-213613 to IC50 for test compound for inhibition of rat EAAT4 expressed in tsA201 cells assessed as reduction in [3H]-D-Asp uptake incubated for 4 mins by scintillation counting method
[16] = biological target: T1, Excitatory amino acid transporter 1; test: Substrate activity at human EAAT1 expressed in HEK293 cells assessed as increase in fluorescence level at 300 uM incubated for 30 mins by fluorescence-based FLIPR membrane potential blue assay
Method in brief: (§3)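 Human EAAT1-, EAAT2- or EAAT3-HEK293 cells were loaded with FMP dye (0.5 mg/mL) in Na+-containing HEPES buffer, pH 7.4, for 30 min at 37 °C. Test compound was then added alone to an assay concentration of 300 μM. Fluorescence (ex 525/em 565 nm) was recorded before addition and up to 90 s after. Three independent experiments in triplicate.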

[17] = biological target: T2, Excitatory amino acid transporter 2; test: Substrate activity at human EAAT2 expressed in HEK293 cells assessed as increase in fluorescence level at 300 uM incubated for 30 mins by fluorescence-based FLIPR membrane potential blue assay; method in brief: as §3
[18] = biological target: T5, Excitatory amino acid transporter 3 (Homo sapiens); test: Substrate activity at human EAAT3 expressed in HEK293 cells assessed as increase in fluorescence level at 300 uM incubated for 30 mins by fluorescence-based FLIPR membrane potential blue assay; method in brief: as §3
[19] = biological target: T1, Excitatory amino acid transporter 1; test: Inhibition of human EAAT1 expressed in HEK293 cells assessed as reduction in EC80 L-glutamate-induced response at 300 uM pre-incubated before L-glutamate addition by fluorescence-based FLIPR membrane potential blue assay
Method in brief: (§4)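 Stably transfected HEK293 cells expressing human EAAT1, EAAT2 or EAAT3, plated the day before on poly-D-lysine-coated plates. Cells were loaded with FMP dye (0.5 mg/mL) in NaCl/KCl/HEPES/glucose buffer, pH 7.4, for 30 min at 37 °C, with test compound at 300 μM present. L-Glu at its EC80 for each transporter was then added. Emission at 565 nm (excitation 525 nm) was read up to 90 s. Three independent experiments in triplicate.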

[20] = biological target: T2, Excitatory amino acid transporter 2; test: Inhibition of human EAAT2 expressed in HEK293 cells assessed as reduction in EC80 L-glutamate-induced response at 300 uM pre-incubated before L-glutamate addition by fluorescence-based FLIPR membrane potential blue assay; method in brief: as §4
[21] = biological target: T5, Excitatory amino acid transporter 3 (Homo sapiens); test: Inhibition of human EAAT3 expressed in HEK293 cells assessed as reduction in EC80 L-glutamate-induced response at 300 uM pre-incubated before L-glutamate addition by fluorescence-based FLIPR membrane potential blue assay; method in brief: as §4
[22] = biological target: T2, Excitatory amino acid transporter 2; test: Inhibition of human EAAT2 expressed in HEK293 cells assessed as reduction in EC80 L-glutamate-induced response at 300 uM co-applied with L-glutamate addition by fluorescence-based FLIPR membrane potential blue assay

T2 sequence (P43004 whole entry): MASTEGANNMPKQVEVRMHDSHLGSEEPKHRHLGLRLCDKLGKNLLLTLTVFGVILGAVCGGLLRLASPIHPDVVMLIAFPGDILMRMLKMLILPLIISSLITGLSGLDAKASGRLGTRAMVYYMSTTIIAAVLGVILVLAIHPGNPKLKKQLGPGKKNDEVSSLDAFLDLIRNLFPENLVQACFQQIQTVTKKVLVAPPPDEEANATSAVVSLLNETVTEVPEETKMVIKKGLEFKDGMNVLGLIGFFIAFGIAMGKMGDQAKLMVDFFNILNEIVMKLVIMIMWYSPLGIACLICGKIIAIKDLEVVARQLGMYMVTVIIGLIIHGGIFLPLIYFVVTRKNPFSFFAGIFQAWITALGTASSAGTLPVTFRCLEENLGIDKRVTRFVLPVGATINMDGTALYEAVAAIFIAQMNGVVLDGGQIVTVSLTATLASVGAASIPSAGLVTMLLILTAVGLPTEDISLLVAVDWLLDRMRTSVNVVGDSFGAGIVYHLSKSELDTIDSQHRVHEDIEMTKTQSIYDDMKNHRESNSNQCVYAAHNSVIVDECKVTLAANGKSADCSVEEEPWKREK
T1 sequence (P43003 whole entry): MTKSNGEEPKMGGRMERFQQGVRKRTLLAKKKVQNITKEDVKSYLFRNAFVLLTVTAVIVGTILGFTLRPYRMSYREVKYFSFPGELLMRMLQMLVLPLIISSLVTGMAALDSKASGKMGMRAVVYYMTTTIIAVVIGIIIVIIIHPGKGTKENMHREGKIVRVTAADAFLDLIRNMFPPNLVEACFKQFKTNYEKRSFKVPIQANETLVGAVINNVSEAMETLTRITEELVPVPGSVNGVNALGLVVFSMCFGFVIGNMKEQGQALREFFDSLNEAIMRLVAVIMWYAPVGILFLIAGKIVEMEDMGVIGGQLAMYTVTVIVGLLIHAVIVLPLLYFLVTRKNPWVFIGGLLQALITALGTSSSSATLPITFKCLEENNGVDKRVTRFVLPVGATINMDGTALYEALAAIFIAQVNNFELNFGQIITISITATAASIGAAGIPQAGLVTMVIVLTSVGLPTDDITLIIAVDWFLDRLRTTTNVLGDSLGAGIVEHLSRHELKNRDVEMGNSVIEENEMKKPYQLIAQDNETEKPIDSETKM

IC50 [1] [nM] | IC50 [2] [nM] | IC50 [3] [nM] | IC50 [4] [nM] | Structure (SMILES) | Ratio IC50 [5] | Ratio IC50 [6] | Ratio IC50 [7] | Ratio IC50 [8] | other results
11 | 36 | 94 | 140 | N[C@H](C(=O)O)[C@H](OCc1ccccc1)C(=O)Nc1ccc(Oc2cc(F)c(F)cc2Br)cc1 | 190 | 53 | 40 | 16 | Ratio IC50 [12]: 78; Ratio IC50 [13]: 2; Ratio IC50 [14]: 20; Ratio IC50 [15]: 11
620 | 490 | 2600 | 1600 | N[C@H](C(=O)O)[C@H](OCC1CCCCC1)C(=O)O |  |  |  |  | Activity [16]: inactive; Activity [17]: inactive; Activity [18]: inactive; inhibition [19]: Active; inhibition [20]: Active; inhibition [21]: Active; inhibition [22]: Active

Structure (SMILES) | IC50 [1] [nM] | IC50 [2] [nM] | IC50 [3] [nM] | IC50 [4] [nM] | Ratio IC50 [5] | Ratio IC50 [6] | Ratio IC50 [7] | Ratio IC50 [8] | other results
N[C@H](C(=O)O)[C@H](OCc1ccccc1)C(=O)Nc1ccc2c(c1)Cc1ccccc1-2 | 12 | 47 | 55 | 80 | 180 | 40 | 69 | 29 | Ratio IC50 [9]: 83; Ratio IC50 [10]: 30; Ratio IC50 [11]: 1.6
